Data taken from publication PMC4969713 (Journal of Alzheimer's Disease, 2016).
Where a name gives a salt, the structure may show the parent alone. Read-outs that look alike come from different tables or passages of the source.

Assays:
5-HT2C receptor [1] = molecular target: T1, 5-HT2C receptor (Homo sapiens, UniProt P28335); test: Radioligand binding competition, 5-HT2C; conditions: Ki
T1 sequence (P28335 33-458): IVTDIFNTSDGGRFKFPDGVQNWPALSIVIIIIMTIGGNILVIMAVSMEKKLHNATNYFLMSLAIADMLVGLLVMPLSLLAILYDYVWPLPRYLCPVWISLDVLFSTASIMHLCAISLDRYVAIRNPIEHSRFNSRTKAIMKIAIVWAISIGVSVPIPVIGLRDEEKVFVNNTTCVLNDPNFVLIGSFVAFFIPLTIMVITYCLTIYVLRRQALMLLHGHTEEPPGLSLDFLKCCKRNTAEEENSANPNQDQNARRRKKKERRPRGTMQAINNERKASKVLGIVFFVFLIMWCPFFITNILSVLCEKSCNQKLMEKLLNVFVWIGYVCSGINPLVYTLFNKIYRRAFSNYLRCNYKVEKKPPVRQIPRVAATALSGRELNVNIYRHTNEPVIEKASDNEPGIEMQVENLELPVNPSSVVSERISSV

healthy volunteers = test: Phase I tolerability, healthy volunteers; assay type: in vivo, human
Procedure, shortened: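 Healthy volunteers received single oral doses. Venous blood was drawn through an IV catheter before dosing and at several time points after. Urine was collected before dosing and at 4 h and 24 h after. Systolic and diastolic pressure and heart rate were monitored.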

male Long Evans rats = test: Geller-Seifter conflict test; assay type: in vivo; conditions: IV, 5 min before test
Procedure, shortened: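 Male Long Evans rats were food-deprived for 24 h, with at least 5 per group. Test compound was given IV via tail vein 5 min before testing. The test ran two 30-min sessions, unpunished and punished (conflict), with lever presses counted. Results were expressed as relative change versus the vehicle group.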

[2] = Stability in human blood plasma; assay type: in vitro ADME; conditions: 30-min incubation, room temperature
[3] = molecular target: norpinephrine transporter (Homo sapiens, UniProt P23975); test: Target panel binding, norpinephrine transporter
sigma 1 receptor = sigma 1 receptor (Homo sapiens, UniProt Q99720); test: Target panel binding, sigma 1
5-HT2C receptor [4] = molecular target: T1, 5-HT2C receptor; conditions: Table 2; cited from earlier work
CYP3A4 = CYP3A4 (Homo sapiens, UniProt P08684); test: Metabolism by recombinant CYP3A4; assay type: in vitro ADME
P-glycoprotein = P-glycoprotein (Homo sapiens, UniProt P08183); test: Pgp-Glo ATPase assay; assay type: biochemical
Procedure, shortened: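 P-glycoprotein ATPase activity was measured with the Pgp-Glo assay system per the manufacturer's protocol. Orthovanadate-sensitive activity was determined in the presence of test compound.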

Solubility in water = assay type: physicochemical; conditions: pH 7.4
[5] = tested on: Salmonella typhimurium strains: TA98, TA1535, and TA1537; test: Ames MPF test; assay type: cell-based; conditions: AVN-101 highest concentration 50μM
Procedure, shortened: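 Run per kit manual in the Ames MPF fluctuation format with histidine-dependent strains TA98, TA1535 and TA1537. Test compound reached a highest concentration of 50 μM. Strain-specific positive controls: 4-nitro-o-phenylenediamine 15 μg/mL (TA98), sodium azide 2 μg/mL (TA1535), 9-aminoacridine 50 μg/mL (TA1537). Reverse mutation rate recorded.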

5-HT5A receptor = 5-HT5A receptor (Homo sapiens, UniProt P47898); test: Radioligand binding competition, 5-HT5A
[6] = tested on: calcium channels of L type; test: Target panel binding, calcium channel L type
[7] = Pharmacokinetics in mice, IP; assay type: in vivo; conditions: mouse, blood
[8] = molecular target: calcium channels of N type (Homo sapiens, UniProt Q00975); test: Target panel binding, calcium channel N type
[9] = Stability in monkey blood plasma; assay type: in vitro ADME; conditions: 30-min incubation, room temperature
[10] = Stability in murine blood plasma; assay type: in vitro ADME, mouse; conditions: 30-min incubation, room temperature
[11] = Brain/plasma/CSF distribution in Sprague Dawley rats; assay type: in vivo
CYP2C9 = CYP2C9 (Homo sapiens, UniProt P11712); test: Metabolism by recombinant CYP2C9; assay type: in vitro ADME
guinea pigs = test: Q-T interval, guinea pigs; assay type: in vivo; conditions: 10 mg/kg IP
sodium channel (Site 2) = test: Target panel binding, sodium channel
CYP2C8 = CYP2C8 (Homo sapiens, UniProt P10632); test: Metabolism by recombinant CYP2C8; assay type: in vitro ADME
dopamine transporter = dopamine transporter (Homo sapiens, UniProt Q01959); test: Target panel binding, dopamine transporter
[12] = Sprague Dawley, rat, CSF, iv, 2 mg/kg
[13] = Sprague Dawley, rat, brain, iv, 2 mg/kg
[14] = Sprague Dawley, rat, plasma, iv, 2 mg/kg

Chain of P-glycoprotein (P08183 whole entry): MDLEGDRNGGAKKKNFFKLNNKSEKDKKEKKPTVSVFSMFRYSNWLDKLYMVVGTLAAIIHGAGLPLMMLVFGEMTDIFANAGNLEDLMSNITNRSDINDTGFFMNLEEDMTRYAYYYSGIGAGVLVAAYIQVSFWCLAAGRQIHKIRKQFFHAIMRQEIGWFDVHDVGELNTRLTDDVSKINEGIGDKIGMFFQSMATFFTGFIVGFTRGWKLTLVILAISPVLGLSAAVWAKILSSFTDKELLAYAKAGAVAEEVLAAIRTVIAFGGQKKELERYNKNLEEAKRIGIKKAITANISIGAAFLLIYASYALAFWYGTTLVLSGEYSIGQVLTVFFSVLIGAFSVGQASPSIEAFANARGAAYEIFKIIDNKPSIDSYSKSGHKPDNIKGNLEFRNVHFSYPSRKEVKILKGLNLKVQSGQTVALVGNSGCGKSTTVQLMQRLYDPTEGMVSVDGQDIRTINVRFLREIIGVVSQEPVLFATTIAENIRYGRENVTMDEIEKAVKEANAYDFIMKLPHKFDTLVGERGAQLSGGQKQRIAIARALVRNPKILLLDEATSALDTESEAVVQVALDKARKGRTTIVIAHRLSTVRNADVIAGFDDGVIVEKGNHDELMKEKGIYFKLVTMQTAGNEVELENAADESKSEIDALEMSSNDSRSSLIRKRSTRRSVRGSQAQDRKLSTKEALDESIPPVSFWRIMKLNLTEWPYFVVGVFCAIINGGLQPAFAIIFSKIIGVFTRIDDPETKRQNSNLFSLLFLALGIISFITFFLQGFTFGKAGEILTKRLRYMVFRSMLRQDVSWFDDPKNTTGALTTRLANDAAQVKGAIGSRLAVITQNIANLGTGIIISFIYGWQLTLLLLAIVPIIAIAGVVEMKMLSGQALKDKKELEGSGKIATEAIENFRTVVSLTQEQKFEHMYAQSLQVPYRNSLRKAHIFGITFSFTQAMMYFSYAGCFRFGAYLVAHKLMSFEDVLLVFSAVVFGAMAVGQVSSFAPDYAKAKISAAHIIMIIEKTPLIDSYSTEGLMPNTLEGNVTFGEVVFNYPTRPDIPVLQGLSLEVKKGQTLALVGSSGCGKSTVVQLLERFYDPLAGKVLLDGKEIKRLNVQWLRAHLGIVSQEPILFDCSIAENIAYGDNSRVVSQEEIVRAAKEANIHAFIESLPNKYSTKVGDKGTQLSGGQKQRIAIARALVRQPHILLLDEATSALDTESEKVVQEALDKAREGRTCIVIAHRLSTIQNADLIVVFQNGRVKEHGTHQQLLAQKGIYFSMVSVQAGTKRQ
Chain of CYP3A4 (P08684 whole entry): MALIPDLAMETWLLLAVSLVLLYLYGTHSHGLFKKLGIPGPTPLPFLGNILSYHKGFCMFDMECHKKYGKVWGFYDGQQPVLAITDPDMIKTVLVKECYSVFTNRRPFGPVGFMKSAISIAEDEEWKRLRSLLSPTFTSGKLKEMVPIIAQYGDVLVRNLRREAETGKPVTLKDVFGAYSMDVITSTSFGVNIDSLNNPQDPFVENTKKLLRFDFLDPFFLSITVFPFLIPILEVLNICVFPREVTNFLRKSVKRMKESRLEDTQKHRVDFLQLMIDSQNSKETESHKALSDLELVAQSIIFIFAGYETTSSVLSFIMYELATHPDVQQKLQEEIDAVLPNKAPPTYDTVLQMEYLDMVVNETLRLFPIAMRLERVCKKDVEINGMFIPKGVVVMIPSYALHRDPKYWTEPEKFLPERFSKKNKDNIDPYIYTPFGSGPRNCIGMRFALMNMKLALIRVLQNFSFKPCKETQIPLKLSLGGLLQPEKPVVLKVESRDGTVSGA
Chain of CYP2C8 (P10632 whole entry): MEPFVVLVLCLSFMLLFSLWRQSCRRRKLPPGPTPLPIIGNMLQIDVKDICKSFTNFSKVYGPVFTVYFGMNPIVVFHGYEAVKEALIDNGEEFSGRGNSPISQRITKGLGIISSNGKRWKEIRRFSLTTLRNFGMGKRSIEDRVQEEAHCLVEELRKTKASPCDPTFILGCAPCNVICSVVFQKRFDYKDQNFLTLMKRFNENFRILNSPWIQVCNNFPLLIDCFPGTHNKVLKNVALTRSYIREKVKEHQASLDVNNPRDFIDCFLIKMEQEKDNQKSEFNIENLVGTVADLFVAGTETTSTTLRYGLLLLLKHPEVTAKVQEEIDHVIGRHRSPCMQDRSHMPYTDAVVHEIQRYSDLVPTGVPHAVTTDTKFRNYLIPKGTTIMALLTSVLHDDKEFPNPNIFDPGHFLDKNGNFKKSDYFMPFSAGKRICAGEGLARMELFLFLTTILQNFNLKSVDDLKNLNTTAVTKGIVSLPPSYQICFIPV
Chain of dopamine transporter (Q01959 whole entry): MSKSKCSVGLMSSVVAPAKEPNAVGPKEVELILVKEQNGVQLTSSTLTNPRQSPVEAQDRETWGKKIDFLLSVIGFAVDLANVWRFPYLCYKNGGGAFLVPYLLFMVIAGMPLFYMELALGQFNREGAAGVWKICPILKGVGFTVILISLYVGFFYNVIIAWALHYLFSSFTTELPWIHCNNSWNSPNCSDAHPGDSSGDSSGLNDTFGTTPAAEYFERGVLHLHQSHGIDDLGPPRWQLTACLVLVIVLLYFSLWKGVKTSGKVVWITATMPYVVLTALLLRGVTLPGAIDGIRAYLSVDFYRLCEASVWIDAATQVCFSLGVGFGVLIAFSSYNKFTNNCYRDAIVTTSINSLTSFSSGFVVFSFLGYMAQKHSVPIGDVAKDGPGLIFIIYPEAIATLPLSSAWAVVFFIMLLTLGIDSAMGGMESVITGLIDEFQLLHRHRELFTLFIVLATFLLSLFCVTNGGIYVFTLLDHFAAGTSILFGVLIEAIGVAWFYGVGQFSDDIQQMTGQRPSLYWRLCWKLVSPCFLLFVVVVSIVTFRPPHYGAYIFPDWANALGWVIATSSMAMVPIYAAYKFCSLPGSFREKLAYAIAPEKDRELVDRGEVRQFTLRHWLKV
Chain of sigma 1 receptor (Q99720 whole entry, species assumed): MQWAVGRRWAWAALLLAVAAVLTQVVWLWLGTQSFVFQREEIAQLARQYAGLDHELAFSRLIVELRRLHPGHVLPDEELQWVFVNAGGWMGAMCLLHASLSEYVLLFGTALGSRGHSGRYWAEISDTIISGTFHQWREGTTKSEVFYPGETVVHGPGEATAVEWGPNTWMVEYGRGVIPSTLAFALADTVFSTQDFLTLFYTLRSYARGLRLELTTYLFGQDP
Chain of 5-HT5A receptor (P47898 whole entry): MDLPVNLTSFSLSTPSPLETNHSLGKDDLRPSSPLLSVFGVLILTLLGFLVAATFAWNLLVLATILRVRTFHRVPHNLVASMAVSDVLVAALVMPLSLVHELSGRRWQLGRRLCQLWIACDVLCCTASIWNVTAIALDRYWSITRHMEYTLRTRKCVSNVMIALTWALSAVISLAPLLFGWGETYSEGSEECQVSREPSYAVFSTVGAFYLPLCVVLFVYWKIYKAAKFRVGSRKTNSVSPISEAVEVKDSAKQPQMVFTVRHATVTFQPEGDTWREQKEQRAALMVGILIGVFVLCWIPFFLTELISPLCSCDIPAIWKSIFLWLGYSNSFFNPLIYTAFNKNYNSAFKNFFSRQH
Chain of CYP2C9 (P11712 whole entry): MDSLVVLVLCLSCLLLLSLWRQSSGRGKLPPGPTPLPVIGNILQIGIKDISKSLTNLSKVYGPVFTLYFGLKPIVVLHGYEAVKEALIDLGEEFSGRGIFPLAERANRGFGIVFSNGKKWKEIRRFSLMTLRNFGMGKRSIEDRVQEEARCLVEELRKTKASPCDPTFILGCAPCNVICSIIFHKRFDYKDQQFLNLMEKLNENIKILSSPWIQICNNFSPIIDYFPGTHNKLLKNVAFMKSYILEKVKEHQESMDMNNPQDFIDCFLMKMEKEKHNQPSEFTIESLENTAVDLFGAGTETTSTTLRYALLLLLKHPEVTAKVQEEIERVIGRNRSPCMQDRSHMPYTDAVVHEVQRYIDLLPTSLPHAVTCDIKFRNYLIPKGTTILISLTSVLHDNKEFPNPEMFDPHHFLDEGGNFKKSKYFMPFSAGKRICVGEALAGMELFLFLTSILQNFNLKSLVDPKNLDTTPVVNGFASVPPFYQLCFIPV
Chain of norpinephrine transporter (P23975 whole entry): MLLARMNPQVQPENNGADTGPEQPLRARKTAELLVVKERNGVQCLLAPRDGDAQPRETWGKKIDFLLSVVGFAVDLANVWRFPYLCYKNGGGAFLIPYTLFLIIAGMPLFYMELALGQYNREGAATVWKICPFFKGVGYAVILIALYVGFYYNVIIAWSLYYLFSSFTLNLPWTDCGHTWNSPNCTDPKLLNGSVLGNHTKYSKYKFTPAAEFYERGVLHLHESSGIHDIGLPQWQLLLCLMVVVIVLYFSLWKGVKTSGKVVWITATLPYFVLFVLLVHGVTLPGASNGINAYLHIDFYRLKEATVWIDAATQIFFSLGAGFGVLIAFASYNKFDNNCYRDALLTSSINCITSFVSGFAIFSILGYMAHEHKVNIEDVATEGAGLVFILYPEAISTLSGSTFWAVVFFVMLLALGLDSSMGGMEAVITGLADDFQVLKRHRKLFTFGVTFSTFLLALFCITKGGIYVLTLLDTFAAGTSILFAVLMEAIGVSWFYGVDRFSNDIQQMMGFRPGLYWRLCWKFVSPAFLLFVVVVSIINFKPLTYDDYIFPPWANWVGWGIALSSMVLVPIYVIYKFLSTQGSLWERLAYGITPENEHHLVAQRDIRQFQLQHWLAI

Which Ki (5-HT2C receptor [1]) does the source give for `Cc1ccc2c(c1)c1c(n2CCc2ccccc2)CCN(C)C1` [AVN-101, 2,8-dimethyl-5-penethyl-2,3,4,5-tetra-hydro-1h-pyrido[[4,3-B]]indole hydrochloride] here?
The Ki was 1.2 to 2 nM.

What about the sleepiness (healthy volunteers; 20 mg, 8 volunteers per group) of the same molecule?
Its sleepiness is 3 volunteers.

And the adverse effects (healthy volunteers; 20 mg, first half of the day)?
The adverse effects was “some adverse effects were detected in five volunteers”.

What about the “blood pressure, one person” value (healthy volunteers; 20 mg, 141/88 before to 157/87 (2 h–4 h) and 155/77 (6 h–7.5 h)) of the same molecule?
The value was “transient increase in systolic pressure”.

What about the “QT interval in ECG” value (healthy volunteers; 2, 4, 10, 20 mg single PO dose) of the same molecule?
Its value is “No QT interval prolongation”.

What about the “biochemical and clinical parameters of blood and urine” value (healthy volunteers; all dose groups) of the same molecule?
Its value is “in a normal range”.

What about the tolerability (healthy volunteers; orally, doses of up to 20 mg daily) of the same molecule?
Its tolerability is “well tolerated”.

What about the “activity during unpunished rewards session” value (male Long Evans rats) of the same molecule?
Its value is “no effect observed”.

What about the “activity during punished conflict rewards session” value (male Long Evans rats; compared to vehicle) of the same molecule?
Its value is “significantly increased”.

What about the “residual amount of original compound” value [2] of the same molecule?
Its value is 68%.

What about the binding [3] of the same molecule?
Its binding is “does not bind”.

What about the binding (sigma 1 receptor) of the same molecule?
The binding was “does not bind”.

And the Ki (5-HT2C receptor [4])?
The Ki was 1.17 nM.

What about the remaining at 0.5 h, 2 µM (CYP3A4) of the same molecule?
The remaining at 0.5 h, 2 µM was 2%.

And the EC50 (P-glycoprotein)?
Its EC50 is about 50000 nM.

And the “effect on Pgp ATP-ase activity” value (P-glycoprotein; orthovanadate-sensitive ATPase)?
Its value is “strong activation”.

And the solubility (Solubility in water)?
The solubility was 194 mg/mL.

And the “mutagenicity (reverse mutation rate)” value [5]?
The value was “produced no mutagenesis”.

What about the Ki (5-HT5A receptor) of the same molecule?
Its Ki is 20.8 nM.

And the binding [6]?
Its binding is “does not bind”.

What about the Cmax ([7]; 0.05 mg/kg) of the same molecule?
Its Cmax is 1.9 ng/mL.

What about the Tmax ([7]; 0.05 mg/kg) of the same molecule?
The Tmax was 5 min.

And the half-life ([7]; 0.05 mg/kg)?
Its half-life is 10.5 min.

What about the AUC ([7]; 0.05 mg/kg, AUC0 - >t, IP 0.05 mg/kg) of the same molecule?
The AUC was 0.487 ng·h/mL.

And the AUC ([7]; 0.05 mg/kg, AUC0 - >∞, IP 0.05 mg/kg)?
The AUC was 0.498 ng·h/mL.

And the Cmax ([7]; 0.2 mg/kg)?
Its Cmax is 5 ng/mL.

And the Tmax ([7]; 0.2 mg/kg)?
The Tmax was 15 min.

And the half-life ([7]; 0.2 mg/kg)?
Its half-life is 58 min.

And the AUC ([7]; 0.2 mg/kg, AUC0 - >t, IP 0.2 mg/kg)?
Its AUC is 5.65 ng·h/mL.

And the AUC ([7]; 0.2 mg/kg, AUC0 - >∞, IP 0.2 mg/kg)?
The AUC was 6.08 ng·h/mL.

And the Cmax ([7]; 1 mg/kg)?
The Cmax was 23 ng/mL.

And the Tmax ([7]; 1 mg/kg)?
Its Tmax is 15 min.

And the half-life ([7]; 1 mg/kg)?
The half-life was 81 min.

And the AUC ([7]; 1 mg/kg, AUC0 - >t, IP 1.0 mg/kg)?
The AUC was 25.9 ng·h/mL.

And the AUC ([7]; 1 mg/kg, AUC0 - >∞, IP 1.0 mg/kg)?
The AUC was 32 ng·h/mL.

And the half-life ([7]; 2 mg/kg)?
The half-life was 130 min.

What about the Cmax ([7]; 5 mg/kg) of the same molecule?
Its Cmax is 198 ng/mL.

What about the Tmax ([7]; 5 mg/kg) of the same molecule?
Its Tmax is 5 min.

And the concentration at 5 min ([7]; 5 mg/kg)?
Its concentration at 5 min is about 650 nM.

What about the half-life ([7]; 5 mg/kg) of the same molecule?
The half-life was 136 min.

What about the AUC ([7]; 5 mg/kg, AUC0 - >t, IP 5.0 mg/kg) of the same molecule?
Its AUC is 184 ng·h/mL.

What about the AUC ([7]; 5 mg/kg, AUC0 - >∞, IP 5.0 mg/kg) of the same molecule?
Its AUC is 274 ng·h/mL.

And the binding [8]?
Its binding is “does not bind”.

And the “residual amount of original compound” value [9]?
The value was 45%.

What about the “residual amount of original compound” value [10] of the same molecule?
The value was 16%.

What about the “binding to blood cells” value ([11]; IV 2 mg/kg, 5 min after injection) of the same molecule?
The value was “low binding capacity”.

And the Vss_obs ([11]; Plasma, IV 2 mg/kg)?
Its Vss_obs is 11.6136 L/kg.

What about the AUC(0-inf) [11, 12] of the same molecule?
The AUC(0-inf) was 31.7 ng·h/mL.

And the AUC(0-t) [11, 12]?
The AUC(0-t) was 25.3 ng·h/mL.

And the Cmax [11, 12]?
The Cmax was 11 ng/mL.

What about the half-life [11, 12] of the same molecule?
Its half-life is 97.5 min.

And the k el [11, 12]?
Its k el is 0.000118 s⁻¹.

What about the AUC(0-inf) [11, 13] of the same molecule?
Its AUC(0-inf) is 8960 ng·h/mL.

What about the AUC(0-t) [11, 13] of the same molecule?
The AUC(0-t) was 8000 ng·h/mL.

And the Cmax [11, 13]?
Its Cmax is 4660 ng/mL.

What about the Tmax [11, 13] of the same molecule?
Its Tmax is 4.8 min.

What about the half-life [11, 13] of the same molecule?
The half-life was 75.7 min.

And the k el [11, 13]?
The k el was 0.000153 s⁻¹.

And the AUC(0-inf) [11, 14]?
The AUC(0-inf) was 522 ng·h/mL.

And the AUC(0-t) [11, 14]?
The AUC(0-t) was 376 ng·h/mL.

What about the C0 [11, 14] of the same molecule?
Its C0 is 308 ng/mL.

And the Cmax [11, 14]?
The Cmax was 274 ng/mL.

What about the Tmax [11, 14] of the same molecule?
Its Tmax is 4.98 min.

What about the Vd [11, 14] of the same molecule?
Its Vd is 13.2 L/kg.

And the clearance [11, 14]?
Its clearance is 63.9 mL/min/kg.

And the half-life [11, 14]?
The half-life was 143 min.

And the k el [11, 14]?
Its k el is 8e-05 s⁻¹.

What about the remaining at 0.5 h, 2 µM (CYP2C9) of the same molecule?
Its remaining at 0.5 h, 2 µM is 110%.

And the “increase in the QT interval over vehicle” value (guinea pigs)?
Its value is at most 10%.

And the binding (sodium channel (Site 2))?
Its binding is “does not bind”.

And the remaining at 0.5 h, 2 µM (CYP2C8)?
Its remaining at 0.5 h, 2 µM is 118%.

What about the binding (dopamine transporter) of the same molecule?
The binding was “does not bind”.
